Screening data from PubChem.
Hits are enriched below; roughly 3.4% of the tested compounds scored in any of these assays.
ANO1 block = blocks the mouse calcium-activated chloride channel TMEM16A | 310,000 compounds, 1.2% hits | normalized B-score (activity score, 25-100; higher = stronger inhibition) at 10 µM | HEK293 TMEM16A/YFP iodide influx fluorescence, ionomycin | AID 588511 | Q8BHY3;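 active means ratio plate-corrected score three or more library SD toward inhibition, starting fluorescence score within five deviations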;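 further: score derived from kinetic fluorescence span divided by baseline fluorescence per well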
MC4R barr agon = agonists of human melanocortin 4 receptor (MC4R) beta-arrestin; U2OS MC4R beta-arrestin complementation, luminescence; percent of melanotan II response, DMSO zero; activation, % at 8.9 µM; P32245; 360,000 compounds, 0.98% hits;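 active means activation above a per-plate cutoff, the mean activation of sample wells on that plate plus 3 SD, cut at about 8% in these data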
m5-HT2A agonist = mouse HTR2A agonism via beta-arrestin recruitment; P35363; CHO-K1 mHTR2A beta-arrestin complementation, luminescence; percent of 30 µM serotonin response; activation, % at 7.6 µM; 360,000 compounds, 0.66% hits;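 active means activation above a run cutoff, the mean activation of all tested compounds plus 3 SD, cut at about 14% in these data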;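 further: 0% = plate median of compound wells and 100% = 30 µM serotonin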
MC4R antag cAMP = antagonists of human melanocortin 4 receptor (MC4R) | MC4R-expressing cells, MTII-stimulated cAMP, LANCE TR-FRET | inhibition, % at 6.5 µM | 360,000 compounds, 0.48% hits;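 active means inhibition above its plate's cutoff, the mean of tested wells on that plate plus 3 SD, cut at about 29% in these data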;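 further: 0% = Melanotan II alone and 100% = Melanotan II plus saturating MCL0020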
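Assay system: human MC4R-expressing U2OS cells; reagent: Melanotan II stimulation of cells; dosing: 6.5 µM single dose; timing: compound 30 min, challenge 1 h, detection 1 h; signal: TR-FRET cAMP assay; replicates: one well per compound, no replicates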
MIN6 prolif = MIN6 beta-cell proliferation induction | MIN6 cells proliferation, ATPlite luminescence, 48 h; cells starved in 0.2% serum; 100% = growth in 10% serum | proliferation, % at 10 µM | 330,000 compounds, 0.29% hits | AID 2380;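 active means compounds whose signal lies at least 3.5 SD above the mean of all wells on their plate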;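 further: 0% = DMSO-treated cells in low-serum medium and 100% = 10% serum control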
ANO1 activ = activates or potentiates the mouse TMEM16A chloride channel; Q8BHY3; HEK293 TMEM16A/YFP-H148Q/I152L, iodide quench fluorescence; active compounds read low; B-score at 10 µM; 340,000 compounds, 0.3% hits;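 active means fluorescence-ratio B-score plate-corrected deviation score at least 3 library SD below zero, with starting fluorescence score within 5 deviations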;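 further: channel opened by trigger with iodide after compound preincubation; score built on the fluorescence ratio of max minus min over baseline; more negative score means more quench and so TMEM16A activation or potentiation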
MOR ag counter = activates human mu opioid receptor in HTR2A counterscreen. 2,300 compounds, 5.3% hits. shares compounds with m5-HT2A agonist. U2OS OPRM1 beta-arrestin PathHunter, luminescence; DMSO 0%, DAMGO 9.3 µM 100%. activation, % at 9.3 µM;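 active means mean activation above the mean of DMSO-only wells plus 3 SD, cut at about 0.5% in these data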
HTR2A ag conf = confirmation of mouse HTR2A serotonin receptor agonists. activation, % at 7.6 µM. 2,300 compounds, 19% hits. CHO-K1 PathHunter beta-arrestin recruitment, luminescence; DMSO 0%, 30 µM serotonin 100%. shares compounds with m5-HT2A agonist;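 active means mean activation across triplicates above the hit threshold derived in the original primary screen, cut at about 15% in these data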
Numbers without * were called inactive; i = inactive; nt = not tested or not shown.

SMILES	ANO1 block	MC4R barr agon	m5-HT2A agonist	MC4R antag cAMP	MIN6 prolif	ANO1 activ	MOR ag counter	HTR2A ag conf
CCN(CC)CCN(Cc1cc2cc3c(cc2[nH]c1=O)OCCO3)C(=S)NCC(C)C	i	1	22*	9	-2	i	-1	8
COc1ccc(/C=N/Nc2nc(N3CCCCC3)nc(N3CCCCC3)n2)cc1[N+](=O)[O-]	i	0	-3	25	-6	i	nt	nt
C[C@H]1CN([C@@H](C)CO)C(=O)c2cc(Br)cnc2O[C@@H]1CN(C)C(=O)c1ccncc1	nt	-2	-1	3	nt	nt	nt	nt
CCCNC(=O)C(Cc1ccc(C(F)(F)P(=O)(OCC)OCC)cc1)NC(=O)c1ccc(C#N)cc1 (centres undefined)	nt	0	2	3	-1	i	nt	nt
C(=NN1CCCCCC1)c1ccc2c(c1)OCO2	nt	-2	4	-6	nt	i	nt	nt
O=C(c1cc2ccccc2o1)N1CCN(Cc2nc3ccccc3s2)CC1	nt	0	5	12	nt	nt	nt	nt
CC(C)n1c(SCC(=O)NC2CC2)nnc1C1CC1	i	-5	6	1	-3	i	nt	nt
O=C1C(=O)N(CCS(=O)(=O)c2ccccc2)c2ccc(Cl)cc21	i	-2	-3	-17	-4	i	nt	nt
CN(C(=O)Cn1nc(C(=O)O)c2ccccc2c1=O)C1(C#N)CCCCC1	nt	0	19*	5	-3	i	0	9
Cc1ccc(C(=O)NCC(=O)Nc2ncccc2C)s1	i	4	7	4	0	i	nt	nt
O=S(=O)(Nc1ccc(S(=O)(=O)Nc2ccccc2)cc1)c1ccccc1	i	-1	0	1	-2	i	nt	nt
CCOC(=O)C1CCCN(S(=O)(=O)CCNC(=O)c2cccc(OC)c2)C1 (centres undefined)	i	-2	5	4	2	i	nt	nt
CCSC(=O)N1c2ccc(OC)cc2C=CC1C#N (centres undefined)	nt	-1	-2	-23	nt	i	nt	nt
CCOC(=O)N1CCC(N2C(=O)c3ccccc3C2Nc2cccnc2)CC1 (centres undefined)	i	-2	19*	12	0	i	0	-1
CCCN1C(=O)/C(=C/c2ccc(N3CCCC3)c(C)c2)NC1=S	i	0	17*	14	-5	i	0	9
CCOc1ccc2c(c1)sc1nc(C(=O)OC)cc(=O)n12	i	-3	3	3	0	i	nt	nt
CCCCN(C=O)c1c(CC)nc2c(OCC(=O)N3CCOCC3)cccn12	nt	0	16*	9	nt	nt	0	-3
COc1ccc(CNC(=O)c2ccc(C(C)C)cc2)cc1	i	-1	15*	6	-4	i	0	3
CCC1(c2ccccc2)NC(=O)N(CC(=O)N(C)CC(=O)Nc2cccc(OC)c2)C1=O (centres undefined)	i	-1	15*	9	5	i	0	3
CSCCC(=O)N1CC[C@@H](N2CCN(c3ccccc3F)CC2)[C@H](O)C1	i	-1	15*	4	-2	i	-1	45*
Cc1cc(C)nc(SCC(=O)Nc2ccc(S(=O)(=O)Nc3ncccn3)cc2)n1	i	1	19*	17	3	i	-1	-4
c1ccc(CCC2Cc3ccccc3N2)cc1 (centres undefined)	nt	1	-4	5	2	i	nt	nt
CCNC(=O)c1c(NC(=O)c2cc(-c3cc(C)cc(C)c3O)n[nH]2)sc2c1CCCC2	nt	3	-1	-4	nt	i	nt	nt
CC(C)(CCc1ccccn1)C(=O)C(CCc1ccccn1)CCc1ccccn1	nt	0	14*	4	nt	i	-1	33*
